Hits are enriched below; roughly 2.1% of the tested compounds scored in any of these assays.
Cneo AK release: Cryptococcus neoformans lysis via adenylate kinase release | C. neoformans lysis, adenylate kinase release luminescence, 4 h; normalised: neutral wells 0, clomiphene wells 100 | lysis activity, % at 15 µM | 360,000 compounds, 0.2% hits;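 active = mean lysis activity across replicates of at least 80%, whatever share of replicates individually reach that level; inactive = mean lysis activity below 80%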
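read-out = cell lysis signal | test system = log-phase Cryptococcus neoformans yeast cells | input = cells at 5 × 10^6 per mL | medium = fresh YPD growth medium | signal = luminescent adenylate kinase detection reagent | timing = 4 h at 37 °C static, read 1 h later | dosing = single dose | controls = Clomiphene as positive lysis control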
C2C12 statin: suppression of simvastatin myotoxicity | C2C12 myotubes + simvastatin, ATP luminescence, 48 h; scaled: DMSO 0, geranylgeraniol control 100 | rescue of ATP level, % at 7.49 µM | 330,000 compounds, 0.78% hits | AID 602340;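 active = mean ATP rescue above about 67%, or every replicate alone reaching that limit, limit read from the data, passing the limit was not always enough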;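 also: myotubes were challenged with 10 µM simvastatin during compound exposure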
DENV2 CPE: DENV2-induced cell death inhibition | DENV2-infected cells, cytopathic effect rescue, plate reader | CPE inhibition, % at 9.99 µM | 350,000 compounds, 1.7% hits | AID 651640; in the data active = CPE inhibition above about 20%, passing the limit was not always enough; tested in BHK-21 cells
XiGFP reactiv: X-chromosome reactivation activator. activation, % at 7.58 µM. XiGFP mouse fibroblasts, % GFP-positive cells imaging, 3 d; cells co-treated with 5-aza-dC sensitizer; scaled so ellipticine positive control = 100%. 360,000 compounds, 0.055% hits;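 active = mean normalized replicate activation at least 10% and every replicate at or above 10%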
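Assay system: SV40-immortalized XiGFP fibroblast cells, line 68-5-11; buffer or medium: DMEM plus 5-aza-dC sensitizer; compound: one concentration, pinned; timing: compounds 3 days, fix/stain 15 min at room temperature; benchmarks: positive control ellipticine, 6 µM final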
Each line names hits and unclear results; the compound was inactive in the other large screens.

O=C(Nc1ccc2c(c1)[C@H]1C[C@H](CC(=O)N3CCOCC3)O[C@@H](CO)[C@H]1O2)C1CCOCC1	none
O=C(C[C@@H]1CC[C@@H](NC(=O)C2CCC2)[C@@H](CO)O1)Nc1nccs1	none
COc1ccc(S(=O)(=O)Nc2ccc3c(c2)CC(=O)N([C@H](C)CO)C[C@@H](C)[C@@H](CN(C)Cc2ccc(C(F)(F)F)cc2)O3)cc1	C2C12 statin inconclusive, DENV2 CPE 23.2
COC(=O)C1=C(C)N(Cc2cccc(C(F)(F)F)c2)C(=NCC2CC2)NC1c1ccc(F)cc1 (stereo not given)	DENV2 CPE 61 (no result: Cneo AK release, C2C12 statin)
COc1cc(/C=C(/C(=O)c2cccs2)c2nc3ccccc3[nH]2)cc(OC)c1O	C2C12 statin 119.5 (no result: Cneo AK release, DENV2 CPE, XiGFP reactiv)
C[C@@H]1CCCCO[C@H](CN(C)C)[C@H](C)CN([C@H](C)CO)C(=O)c2cc(NS(C)(=O)=O)ccc2O1	none
O=C1/C(=C\c2ccc(Cl)cc2)CCC1CNc1ccc(Cl)cc1 (stereo not given)	DENV2 CPE 63 (no result: Cneo AK release, C2C12 statin)
COC(=O)c1ccc2nc(-c3ccco3)c(Cc3ccccc3)n2c1	C2C12 statin 83
O=C(Nc1cccc(C(F)(F)F)c1)c1csc([C@H]2C[C@H](O)[C@@H](CO)O2)n1	none
Clc1ccc2ccc3cccnc3c2n1	none
CCNC(=O)C[C@H]1CC[C@H]2[C@@H](COC[C@H](O)CN2C(=O)c2cccnc2)O1	DENV2 CPE 94
C[C@@H]1CN([C@H](C)CO)C(=O)c2cc(NC(=O)CCC(F)(F)F)ccc2O[C@H]1CN(C)S(=O)(=O)c1ccccc1	none
C[C@H]1CN=C(Nc2ccccc2)N1CCCC1CCCC1	DENV2 CPE 58.3
CCCN1CCC(=O)N([C@H](CSc2ccccc2)Cc2ccccc2)CC1	DENV2 CPE 49
Cc1cccc(C)c1OCC(=O)NNC(=O)CCCn1c(=O)oc2ccccc21	DENV2 CPE 45
C[C@@H]1CN([C@H](C)CO)C(=O)c2cc(NC(=O)Nc3cccc4ccccc34)ccc2O[C@@H]1CN(C)C(=O)Nc1ccccc1	Cneo AK release 103, DENV2 CPE inconclusive
Cc1ccc(C(=O)CSc2nnc(-c3ccco3)n2Cc2ccccc2)cc1	C2C12 statin 83 (no result: DENV2 CPE, XiGFP reactiv)
O=C(C[C@@H]1CC[C@@H]2[C@H](COC[C@@H](O)CN2C(=O)Nc2ccc(Cl)cc2)O1)NC1Cc2ccccc2C1	Cneo AK release 109
Cn1c(=O)c2c(nc(Oc3ccccc3)n2C)n(C)c1=O	C2C12 statin 141.5 (no result: DENV2 CPE, XiGFP reactiv)
C[C@@H]1CN([C@H](C)CO)C(=O)c2cc(/C=C/c3ccccc3)cnc2O[C@@H]1CN(C)S(C)(=O)=O	Cneo AK release 87
CCCC(=O)N1CC2(CCN(C(=O)C3CCC3)CC2)c2c(n(C)c3cc(OC)ccc23)[C@@H]1CO	DENV2 CPE 22 (no result: Cneo AK release, C2C12 statin)
Cc1ccc(S(=O)(=O)Nc2ccc3c(c2)C(=O)N([C@H](C)CO)C[C@@H](C)[C@H](CN(C)C(=O)CCC(F)(F)F)OCCCC[C@@H](C)O3)cc1	none (no result: C2C12 statin)
COc1ccc2c3c(n(C)c2c1)[C@@H](CO)N(C)CC31CN(S(C)(=O)=O)C1	none (no result: Cneo AK release, C2C12 statin)
